Results published in PubChem BioAssay.
Active and inactive are the calls of the source.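 The calls were made as follows, unless noted: active = viability at or below 30% in both replicate assays; inconclusive = viability at or below 30% in just one of the two assays; inactive = the rest.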

Key:
[1] = Her2 expression decrease, cell viability multiplex – SKBR3 breast tumor cells, AlphaScreen, ATP viability, primary screen (AID 461;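 active = Her2 level under about 52% in both replicate screens, with viability over 70% of control, limit read from the data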;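 as to Her2 level: lower value means less Her2 protein in the cells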;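 as to viability: percent of carrier control wells set as 100% viability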); conditions: SKBR3 Her2 protein level, 18-24 h, measured here: SKBR3 viability, ATP luminescence, at 10 µM
[2] = target: Receptor tyrosine-protein kinase erbB-2 (Homo sapiens) (UniProt P04626); assay: as above; conditions: 18-24 h, at 10 µM, stronger effect = lower value
[3] = reduced viability of SK-BR-3 breast cancer cells – cell-based, 24 h, human, pilot screen (AID 572;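 active = viability at or below 10% of carrier control in both of two separate runs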;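 also: compound exposure lasted between 18 and 24 h rather than exactly 24 h; 100% = carrier-treated control wells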); conditions: SK-BR-3 viability, CellTiter-Glo luminescence, at 10 µM, stronger effect = lower value
[4] = HUVEC growth inhibition – cell-based, human, primary screen (AID 575); conditions: HUVEC proliferation, CellTiter-Glo luminescence, 72 h; at 10 µM; stronger effect = lower value;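 also: 100% = median of untreated cell wells with 0.1% DMSO on each plate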
Outline: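 Test system: primary human umbilical vein endothelial cells. Quantity: 1250 cells/well. Compound: single 10 µM dose, 0.1% DMSO, from 5x medium stock. Timing: 72 h treatment at 37 °C. Detection: ATP-based CellTiter-Glo luminescent read. Benchmarks: vehicle and MePR control wells. Format: 384-well plates coated with collagen.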

[5] = H69AR cell proliferation blockers – human, duplicate replicates, primary screen (AID 580;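 active = viability at or under a set limit in both replicates, limit being median viability minus 3 SD, cut at about 48% in these data, passing the limit was not always enough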;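 also: 100% = mean luminescence of untreated wells and 0% = no signal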); conditions: H69AR lung tumor cells viability, ATP luminescence, 72 h; at 10 µM; stronger effect = lower value
[6] = MRP1 drug-resistance reversers in H69AR cells – cell-based, doxorubicin co-treatment, pilot screen (AID 601;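 active = viability loss from added drug above about 55%, and viability with drug at most 40%, in both replicates, limit read from the data, passing the limit was not always enough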); conditions: CellTiter-Glo, 72 h, at 10 µM; for differential viability (reversal): stronger effect = higher value
[7] = yeast transport mutant growth inhibition pilot in 384-well plates, post-Golgi transport modulator project (AID 636; in the data active = inhibition above about 31%); conditions: absorbance 615 nm, about 18 h, stronger effect = higher value
[8] = growth suppression of yeast trafficking mutant, preliminary HTS, modulators of trafficking downstream of Golgi apparatus project, 1536-format plate, OD 615 nm (AID 637; in the data active = inhibition above about 30%); conditions: yeast transport mutant growth, absorbance 615 nm, 18 h; stronger effect = higher value
[9] = H69AR cells + 2 uM doxorubicin, measured here: viability with 2 uM doxorubicin, stronger effect = lower value
[10] = H69AR cells, compound alone cytotoxicity

Sequence of Receptor tyrosine-protein kinase erbB-2 (Homo sapiens) (P04626 whole entry, looked up): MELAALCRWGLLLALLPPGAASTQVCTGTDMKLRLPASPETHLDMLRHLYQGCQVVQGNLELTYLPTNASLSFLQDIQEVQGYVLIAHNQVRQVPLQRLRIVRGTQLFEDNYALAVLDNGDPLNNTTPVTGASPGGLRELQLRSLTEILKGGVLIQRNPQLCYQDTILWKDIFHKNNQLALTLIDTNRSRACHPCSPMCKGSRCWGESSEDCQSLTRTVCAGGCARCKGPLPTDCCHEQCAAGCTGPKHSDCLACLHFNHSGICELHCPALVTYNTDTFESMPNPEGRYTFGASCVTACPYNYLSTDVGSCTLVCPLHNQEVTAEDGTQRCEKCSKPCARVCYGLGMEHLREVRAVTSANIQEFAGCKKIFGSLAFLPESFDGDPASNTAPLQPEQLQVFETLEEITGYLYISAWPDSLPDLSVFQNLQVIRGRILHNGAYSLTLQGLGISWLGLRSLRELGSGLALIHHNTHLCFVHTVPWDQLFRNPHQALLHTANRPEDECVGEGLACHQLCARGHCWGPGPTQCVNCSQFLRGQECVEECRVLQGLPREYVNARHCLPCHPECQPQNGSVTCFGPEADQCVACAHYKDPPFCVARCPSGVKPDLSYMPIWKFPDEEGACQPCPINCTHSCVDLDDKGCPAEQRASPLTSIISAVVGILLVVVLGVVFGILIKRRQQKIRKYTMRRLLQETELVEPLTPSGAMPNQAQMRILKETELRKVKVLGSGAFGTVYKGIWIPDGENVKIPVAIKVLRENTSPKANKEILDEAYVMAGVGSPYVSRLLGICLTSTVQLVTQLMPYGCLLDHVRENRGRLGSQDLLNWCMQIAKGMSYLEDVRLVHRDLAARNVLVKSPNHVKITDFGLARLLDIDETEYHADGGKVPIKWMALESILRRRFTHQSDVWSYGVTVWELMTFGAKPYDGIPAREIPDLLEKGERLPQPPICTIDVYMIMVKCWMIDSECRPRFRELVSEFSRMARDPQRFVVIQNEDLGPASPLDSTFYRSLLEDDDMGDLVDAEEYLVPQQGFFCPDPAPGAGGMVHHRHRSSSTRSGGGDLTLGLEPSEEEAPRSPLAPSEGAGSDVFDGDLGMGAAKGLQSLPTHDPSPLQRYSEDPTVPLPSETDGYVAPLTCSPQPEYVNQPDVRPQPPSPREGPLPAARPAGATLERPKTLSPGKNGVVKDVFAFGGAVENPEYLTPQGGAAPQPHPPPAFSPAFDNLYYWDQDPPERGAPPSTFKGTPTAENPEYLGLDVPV

Row | SMILES | viability [1] [%] | Her2 level [2] | viability [3] | viability [4] | viability [5] | differential viability (reversal) ([6]; H69AR cells + 2 uM doxorubicin) | viability [6, 9] [%] | viability [6, 10] [%] | inhibition [7] | inhibition [8]
1 | COCCCNC(=O)CCc1nc2cccnc2n1Cc1ccc(OC)cc1 | 110 | 106% (inactive) | 110% (inactive) | 115% (inactive) | 99.2% (inactive) | 4.86% (inactive) | 94.3 | 99.2 | -7.03% (inactive) | 1.83% (inactive)
2 | CC(=O)Nc1ccc(Cl)c(C(N)=O)c1 | 110 | 108% (inactive) | 110% (inactive) | 97.1% (inactive) | 95.3% (inactive) | 8.55% (inactive) | 86.8 | 95.3 | -3.68% (inactive) | 6.07% (inactive)
3 | O=C(NCCN1CCOCC1)c1csc2c1CCCC2 | 97.5 | 83% (inactive) | 97.5% (inactive) | 95% (inactive) | 102% (inactive) | 16.4% (inactive) | 86 | 102 | -7.3% (inactive) | -1.83% (inactive)
4 | COC(=O)c1cc2oc(C)cc2n1CC(=O)Nc1ccc(C)c(C)c1 | 85.5 | 83% (inactive) | 85.5% (inactive) | 59.5% (inactive) | 83.8% (inactive) | -3.33% (inactive) | 87.1 | 83.8 | 0.51% (inactive) | -7% (inactive)
5 | CCOC(=O)CSc1nc2ccccc2c(=O)n1CCN1CCOCC1 | 92.5 | 87.5% (inactive) | 92.5% (inactive) | 87.6% (inactive) | 95.4% (inactive) | 11% (inactive) | 84.4 | 95.4 | 0% (inactive) | -6.19% (inactive)
6 | CCn1c(=N)n(CC(O)c2ccco2)c2ccccc21 (stereo not given) | 94.5 | 119% (inactive) | 94.5% (inactive) | 116% (inactive) | 90.4% (inactive) | 10.3% (inactive) | 80.1 | 90.4 | -4.49% (inactive) | 4.67% (inactive)
7 | NC(=O)c1cccc(S(=O)(=O)N2CCCCC2)c1 | 99 | 96% (inactive) | 99% (inactive) | 96.9% (inactive) | 106% (inactive) | 9.71% (inactive) | 96.5 | 106 | -7.84% (inactive) | 2.62% (inactive)
8 | CCOc1ccc(S(=O)(=O)NCC2CCCO2)c2cccnc12 (stereo not given) | 99 | 99.5% (inactive) | 99% (inactive) | 93.8% (inactive) | 93.6% (inactive) | 6.55% (inactive) | 87.1 | 93.6 | 0.13% (inactive) | 5.08% (inactive)
9 | COc1cccc(CNC(=O)CCn2c(=O)oc3ccccc32)c1 | 77.5 | 94.5% (inactive) | 77.5% (inactive) | 94.7% (inactive) | 86.4% (inactive) | -3.03% (inactive) | 89.4 | 86.4 | -5.92% (inactive) | -1.82% (inactive)
10 | Cc1ccc(N2CC(C)Cn3c2nc2c3c(=O)n(CC(=O)OCc3ccccc3)c(=O)n2C)cc1C (stereo not given) | 86.5 | 99.5% (inactive) | 86.5% (inactive) | 74.8% (inactive) | 93.8% (inactive) | 26.6% (inactive) | 67.2 | 93.8 | -4.32% (inactive) | 1.97% (inactive)
11 | COc1ccc2ccccc2c1CN1CCN(C)CC1 | 97 | 94.5% (inactive) | 97% (inactive) | 75.1% (inactive) | 104% (inactive) | 7.19% (inactive) | 96.6 | 104 | 1.43% (inactive) | -0.66% (inactive)
12 | COC(=O)c1c(NC(=O)c2ccc(S(=O)(=O)N3CCOCC3)cc2)sc2c1CCN(C)C2 | 96 | 106% (inactive) | 96% (inactive) | 94.8% (inactive) | 90% (inactive) | -5.3% (inactive) | 95.3 | 90 | -5.26% (inactive) | -7.46% (inactive)
13 | COc1cc(OC)nc(NC(=O)CSc2nc3ccccc3o2)n1 | 87.5 | 82.5% (inactive) | 87.5% (inactive) | 97.7% (inactive) | 92.4% (inactive) | -2.58% (inactive) | 94.9 | 92.4 | -6.4% (inactive) | 2.95% (inactive)
14 | O=C(NC1CCCC1)C1CC1c1ccccc1 (stereo not given) | 100 | 102% (inactive) | 100% (inactive) | 93.9% (inactive) | 98.3% (inactive) | -2.33% (inactive) | 101 | 98.3 | -6.13% (inactive) | 1.15% (inactive)
15 | Cc1c[nH]c2cccc(OCC(O)CNC(C)(C)C)c12 (stereo not given) | 91.5 | 96% (inactive) | 91.5% (inactive) | 100% (inactive) | 88.3% (inactive) | 0.28% (inactive) | 88 | 88.3 | -3.6% (inactive) | 17.8% (inactive)
16 | O=C(CCn1c(=S)[nH]c2cc3c(cc2c1=O)OCO3)N1CCN(C2CCCCC2)CC1 | 90.5 | 82.5% (inactive) | 90.5% (inactive) | 93.8% (inactive) | 90% (inactive) | -2.85% (inactive) | 92.8 | 90 | -5.54% (inactive) | -0.66% (inactive)
17 | CCCCOc1ccc(CSc2n[nH]c(C)n2)cc1 | 83.5 | 99.5% (inactive) | 83.5% (inactive) | 103% (inactive) | 100% (inactive) | 10.7% (inactive) | 89.7 | 100 | -1.22% (inactive) | -0.49% (inactive)
18 | O=C(O)c1cccc(NS(=O)(=O)c2ccc3nnn(O)c3c2)c1 | 123 | 87% (inactive) | 123% (inactive) | 94.9% (inactive) | 102% (inactive) | 3.63% (inactive) | 98 | 102 | -4.27% (inactive) | 5.71% (inactive)
19 | CCN(CC)c1ccc(-c2nn3c(-c4cccnc4)nnc3s2)cc1 | 91.5 | 64% (inactive) | 91.5% (inactive) | 37% (inactive) | 10.9% (active) | -4.5% (inactive) | 15.4 | 10.9 | -5.92% (inactive) | -7.1% (inactive)
20 | OCCN1CCN(CC(O)COc2ccc3ccccc3c2)CC1 (stereo not given) | 88.5 | 82% (inactive) | 88.5% (inactive) | 92.8% (inactive) | 102% (inactive) | 10% (inactive) | 92.3 | 102 | -4.8% (inactive) | 5.25% (inactive)
21 | Cc1nc(/N=C(\N)Nc2ccccc2)nc2ccccc12 | 91.5 | 67.5% (inactive) | 91.5% (inactive) | 74.5% (inactive) | 78.7% (inactive) | -21% (inactive) | 99.7 | 78.7 | -0.26% (inactive) | 10.5% (inactive)
22 | CCOC(=O)c1ccc(NC(=O)COc2ccc(-n3cnnn3)cc2)cc1 | 124 | 95% (inactive) | 124% (inactive) | 96.8% (inactive) | 89% (inactive) | 1.81% (inactive) | 87.2 | 89 | -4.13% (inactive) | -1.43% (inactive)
23 | Cc1ccc2cc(C#N)c(NCCCNC(=O)C3CCCO3)nc2c1 (stereo not given) | 106 | 73% (inactive) | 106% (inactive) | 104% (inactive) | 99% (inactive) | 12.6% (inactive) | 86.4 | 99 | -6.71% (inactive) | 6.19% (inactive)
24 | COc1cccc(-c2nnc(SCC(=O)N3CCCc4ccccc43)o2)c1 | 93.5 | 87.5% (inactive) | 93.5% (inactive) | 60.4% (inactive) | 90.6% (inactive) | 4.79% (inactive) | 85.8 | 90.6 | -4.61% (inactive) | -3.33% (inactive)
25 | O=C(NCC1CCCO1)C1c2ccccc2C(=O)N1C1CCCCCC1 (stereo not given) | 105 | 89% (inactive) | 105% (inactive) | 88.9% (inactive) | 104% (inactive) | 6.58% (inactive) | 97.6 | 104 | -2.6% (inactive) | 1.43% (inactive)
26 | Clc1ccc(Cc2nn3c(-c4ccncc4)nnc3s2)cc1 | 99.5 | 107% (inactive) | 99.5% (inactive) | 101% (inactive) | 96.9% (inactive) | -0.11% (inactive) | 97 | 96.9 | -1.05% (inactive) | 15.4% (inactive)
27 | CCOC(=O)c1ccc(NS(=O)(=O)c2cccc3nsnc23)cc1 | 90.5 | 106% (inactive) | 90.5% (inactive) | 113% (inactive) | 95.9% (inactive) | -3.26% (inactive) | 99.1 | 95.9 | 1.2% (inactive) | 2.22% (inactive)
28 | Cc1ccc(/C(O)=C2/C(=O)C(=O)N(Cc3ccco3)C2c2cccs2)cc1 (stereo not given) | 103 | 114% (inactive) | 103% (inactive) | 101% (inactive) | 67.6% (inactive) | -13.1% (inactive) | 80.7 | 67.6 | -5.21% (inactive) | -7.78% (inactive)
